From PubChem
UPR XBP1 act: activators of adaptive arm of unfolded protein response (XBP1); 330,000 compounds, 0.33% hits; CHO-XBP1 luciferase reporter, IRE1-XBP1 UPR activation, luminescence; percent of tunicamycin response, DMSO as zero; activation, % at 20 µM; AID 463104;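 active = versus positive control, 20 µM dose yields 30% or more activation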;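 note: 100% = tunicamycin at 10 µg/mL and 0% = DMSO only wells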
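Material: CHO cell line with stable XBP1 luciferase reporter; buffer or medium: F12 medium containing 10% fetal bovine serum; compound: single point, 20 µM final compound, 1% DMSO; incubation: 6 h treatment, 37 °C; measured by: glow luminescence from Steady-Glo reagent; evaluation: activation, % of tunicamycin; control set: tunicamycin high, DMSO low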
CHOP UPR activ: activators of apoptotic arm of unfolded protein response (CHOP); CHO-CHOP luciferase reporter, UPR activation, luminescence; percent of tunicamycin response over DMSO baseline; activation, % at 10 µM; 330,000 compounds, 0.34% hits; AID 449763;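 active = at 10 µM dose, activation of 40% or more, normalized to positive control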;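 note: 100% = tunicamycin at 10 µg/mL and 0% = DMSO alone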
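Material: CHO-CHOP cells, stable luciferase reporter of PERK-eIF2a-CHOP signalling; quantity: 500 reporter cells seeded per well; buffer or medium: F12 medium containing 10% fetal bovine serum; compound: one dose, 10 µM in 0.5% DMSO; incubation: 6 h compound treatment, 37 °C; measured by: Steady-Glo luciferase luminescence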
tim23-1 inh: growth inhibitors of tim23-1 mutant yeast. S. cerevisiae tim23-1 growth, BacTiter-Glo luminescence, 24 h. inhibition, % at 20 µM. 330,000 compounds, 1.3% hits. AID 463212;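 active = growth inhibition of the mutant yeast at or above 50%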;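 note: temperature-sensitive mutant grown at 25 °C; plate controls were DMSO-treated mutant yeast for no effect and medium wells lacking yeast for full effect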
tim10-1 inh: tim10-1 yeast growth inhibition | S. cerevisiae tim10-1 ts strain growth, BacTiter-Glo, 24 h | inhibition, % at 20 µM | 330,000 compounds, 2.2% hits | AID 463190;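 active = inhibition of at least 40%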;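 note: mutant grown at 25 °C; 0% = DMSO wells with yeast and 100% = wells holding no yeast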
TIM10 inh: growth inhibitors of TIM10 yeast strain; S. cerevisiae TIM10 strain growth, BacTiter-Glo luminescence, 24 h; inhibition, % at 10 µM; 330,000 compounds, 1.4% hits; AID 463195;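 active = inhibition of 40% or more at the single tested concentration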;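 note: wild-type TIM10 isogenic control strain grown at permissive 25 °C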
tim10-1 confirm: confirmation of tim10-1 mutant yeast growth inhibitors. shares compounds with tim10-1 inh. S. cerevisiae tim10-1 ts strain growth, BacTiter-Glo, 24 h. inhibition, % at 20 µM. 7,400 compounds, 56% hits. AID 463213;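 active = inhibition of yeast growth at or above a set limit in either of two repeat tests at 20 µM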;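 note: tim10-1 mutant grown at permissive 25 °C to find synthetic lethal compounds; 0% = DMSO yeast wells and 100% = medium wells without yeast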
* marks the source's active call; other numbers are inactive results. Most compounds without a hit are left out; they make up all but 3.9% or so of the library.

Results for CC1(NC(=O)Nc2cccc(Br)c2)CCS(=O)(=O)C1 (configuration not stated) ?
UPR XBP1 act: -2; CHOP UPR activ: -1; tim23-1 inh: 2; tim10-1 inh: -4; TIM10 inh: 1

How did CCOC(=O)C1CCN(c2cc3c(cc2NC(=O)c2ccc(OC)c(OC)c2)n(C)c(=O)n3C)CC1 do in these assays?
UPR XBP1 act: -1; CHOP UPR activ: 7; tim23-1 inh: 14; tim10-1 inh: 24; TIM10 inh: 16

How did CC(=O)Nc1ccc(Nc2nc(-c3ccccc3)nc3ccccc23)cc1 do in these assays?
UPR XBP1 act: 3; CHOP UPR activ: 1; tim23-1 inh: 23; tim10-1 inh: 48*; TIM10 inh: 35; tim10-1 confirm: 34*

What do the screens show for `O=C(Nc1ccc(Br)cc1)c1ccccc1Br`?
UPR XBP1 act: 2; CHOP UPR activ: 5; tim23-1 inh: 23; tim10-1 inh: 18; TIM10 inh: 1

Results for Cc1cc(C)c(S(=O)(=O)N2CCCCC2CCNC(=O)C(=O)NCc2cccnc2)c(C)c1 (configuration not stated) ?
UPR XBP1 act: -4; CHOP UPR activ: -1; tim23-1 inh: 21; tim10-1 inh: 17; TIM10 inh: 6

What do the screens show for `CC(=O)Oc1ccc(N2C(=O)C3C4C=CC(CO)(O4)C3C2=O)cc1` (configuration not stated)?
UPR XBP1 act: -2; CHOP UPR activ: -1; tim23-1 inh: 7; tim10-1 inh: -1; TIM10 inh: -6

Results for CSc1ccc(-c2nc3cnccn3c2Nc2ccc3c(c2)OCO3)cc1 ?
UPR XBP1 act: 0; CHOP UPR activ: 2; tim23-1 inh: 34; tim10-1 inh: 46*; TIM10 inh: 27; tim10-1 confirm: 43*

What do the screens show for `CCCCCCCN1CCN=C1Nc1ccccc1`?
UPR XBP1 act: 2; CHOP UPR activ: -1; tim23-1 inh: 4; tim10-1 inh: -9; TIM10 inh: -2

Results for O=C(CN1C(=O)NC2(CCCCCC2)C1=O)c1ccc(F)cc1 ?
UPR XBP1 act: -1; CHOP UPR activ: 2; tim23-1 inh: -10; tim10-1 inh: -34; TIM10 inh: -14

How did Cc1nnc(SCC(=O)Nc2ccc(S(N)(=O)=O)cc2)n(N)c1=O do in these assays?
UPR XBP1 act: 0; CHOP UPR activ: 0; tim23-1 inh: 9; tim10-1 inh: 14; TIM10 inh: 5

What do the screens show for `CCCN1CCN(S(=O)(=O)c2ccc3c(c2)NC(=O)C(C)S3)CC1` (configuration not stated)?
UPR XBP1 act: -1; CHOP UPR activ: -1; tim23-1 inh: -4; tim10-1 inh: -11; TIM10 inh: 1

Results for CCOc1cc(/C=N\Nc2nc(Nc3ccccc3)nc(N3CCOCC3)n2)ccc1OC(=O)c1ccco1 ?
UPR XBP1 act: 2; CHOP UPR activ: 13; tim23-1 inh: 20; tim10-1 inh: 42*; TIM10 inh: 28; tim10-1 confirm: 27

How did Cc1ccc(S(=O)(=O)NCc2ccc(C(=O)N3CCc4ccccc4C3)cc2)cc1 do in these assays?
UPR XBP1 act: -3; CHOP UPR activ: -2; tim23-1 inh: 38; tim10-1 inh: 47*; TIM10 inh: 28; tim10-1 confirm: 28

Results for COc1cc(-c2nc3cc(C)ccn3c2NC2CCCCC2)ccc1-c1ccc(C(C)=O)cc1 ?
UPR XBP1 act: 4; CHOP UPR activ: 4; tim23-1 inh: 35; tim10-1 inh: 40*; TIM10 inh: 30; tim10-1 confirm: 24

What do the screens show for `N=C1C(c2nc3ccccc3c(=O)[nH]2)=C(O)CN1CCc1ccccc1`?
UPR XBP1 act: 2; CHOP UPR activ: 1; tim23-1 inh: 9; tim10-1 inh: 41*; TIM10 inh: 12; tim10-1 confirm: -14

How did Cc1cccc(-n2nc3c(c2NC(=O)c2ccc4c(c2)OCO4)CS(=O)(=O)C3)c1C do in these assays?
UPR XBP1 act: -2; CHOP UPR activ: 0; tim23-1 inh: 2; tim10-1 inh: 4; TIM10 inh: 1

How did CCCCn1nc(NC(=O)c2cccs2)c2cc3ccccc3nc21 do in these assays?
UPR XBP1 act: 0; CHOP UPR activ: 0; tim23-1 inh: 49; tim10-1 inh: 48*; TIM10 inh: 25; tim10-1 confirm: 39*

How did O=C1/C(=C\c2ccc([N+](=O)[O-])cc2)CCc2ccccc21 do in these assays?
UPR XBP1 act: 3; CHOP UPR activ: 0; tim23-1 inh: 42; tim10-1 inh: 47*; TIM10 inh: 37; tim10-1 confirm: 36*

What do the screens show for `O=[N+]([O-])c1ccccc1S(=O)(=O)NCCSc1ccccc1`?
UPR XBP1 act: -2; CHOP UPR activ: -2; tim23-1 inh: 30; tim10-1 inh: 11; TIM10 inh: -16

How did CC(C)[C@H](NC(=O)c1ccccc1)C(=O)OCC(=O)Nc1sccc1C(N)=O do in these assays?
UPR XBP1 act: -1; CHOP UPR activ: -1; tim23-1 inh: 0; tim10-1 inh: 12; TIM10 inh: -5

Results for O=C(Nc1nnc(C2CCCCC2)s1)c1ccco1 ?
UPR XBP1 act: 5; CHOP UPR activ: 4; tim23-1 inh: 32; tim10-1 inh: 45*; TIM10 inh: 24; tim10-1 confirm: 35*

How did COc1ccc(OCC(=O)Nc2ccc3c(c2)nc(CCN2CCN(C)CC2)n3C)cc1 do in these assays?
UPR XBP1 act: -6; CHOP UPR activ: 0; tim23-1 inh: 4; tim10-1 inh: -15; TIM10 inh: 6

What do the screens show for `CCOc1nc2cnccc2n(CC(=O)Nc2cccc(C)c2)c1=O`?
UPR XBP1 act: -2; CHOP UPR activ: 0; tim23-1 inh: 5; tim10-1 inh: 19; TIM10 inh: -4

How did COc1ccc2cc3cc(C(=O)N4CC(C)CC(C)C4)oc3nc2c1 (configuration not stated) do in these assays?
UPR XBP1 act: -1; CHOP UPR activ: 7; tim23-1 inh: 46; tim10-1 inh: 56*; TIM10 inh: 30; tim10-1 confirm: 21

What do the screens show for `CSc1ncc(Cl)c(C(=O)Nc2nnc(SC/C=C/c3ccccc3)s2)n1`?
UPR XBP1 act: -2; CHOP UPR activ: -2; tim23-1 inh: 29; tim10-1 inh: 42*; TIM10 inh: 16; tim10-1 confirm: 39*

Results for O=S(=O)(Nc1cccc(S(=O)(=O)N2CCCCC2)c1)c1ccccc1F ?
UPR XBP1 act: 0; CHOP UPR activ: 0; tim23-1 inh: 18; tim10-1 inh: 11; TIM10 inh: 13

Results for O=C1CC2(CCN(C(=O)C(=O)c3c[nH]c4ccccc34)CC2)Oc2ccccc21 ?
UPR XBP1 act: -2; CHOP UPR activ: 1; tim23-1 inh: 26; tim10-1 inh: 36; TIM10 inh: 0
